Measurements from ChEMBL document CHEMBL1133541, “Conformationally constrained butyrophenones with affinity for dopamine (D(1), D(2), D(4)) and serotonin (5-HT(2A), 5-HT(2B), 5-HT(2C)) receptors: synthesis of aminomethylbenzo[b]furanones and their evaluation as antipsychotics” (J Med Chem, 2000).

What was measured:
[1] = target: T1, 5-hydroxytryptamine receptor 2B (Rattus norvegicus, UniProt P30994); test: Compound was evaluated for antagonism against serotonin (5-hydroxytryptamine 2B receptor ) receptor; format: functional; conditions: read-out: pA2 (converted)
Summary of the method: (§1)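 Rat stomach fundus strips in modified Krebs solution, 37 °C, carbogen-aerated organ baths; serotonin cumulative concentration-response curves (0.01 nM-10 µM), runs alternating with and without antagonist, 60 min rest between. Antagonism expressed as pA2 (-log antagonist concentration maintaining response when agonist doubled); 3-4 replicate experiments.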

[2] = target: T2, 5-hydroxytryptamine receptor 2A (Rattus norvegicus, UniProt P14842); test: In vitro affinity against serotonin 5-hydroxytryptamine 2A receptor
Mus musculus [3] = test: Antipsychotic activity was determined in mice or rat within 20-30 min of administration
Mus musculus [4] = test: Effective dose administered in catalepsy test in mice (in vivo); format: functional
Summary of the method: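 Mice (n = 6-12) tested 30 min after dosing: forepaws on one horizontal wire, hindpaws on another 6 cm away and 2 cm lower. Posture held over 30 s counted as catalepsy; ED50 by Litchfield-Wilcoxon method.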

D(1A) dopamine receptor = D(1A) dopamine receptor (Rattus norvegicus, UniProt P18901); test: In vitro affinity against Dopamine receptor D1
[5] = In vitro affinity against Dopamine receptor D4; set-up: species or system Bos taurus
Mus musculus [6] = test: Effective dose administered in apomorphine induced climbing test in mice (in vivo); format: functional
Mus musculus [7] = test: Effective dose administered in apomorphine induced climbing test in mice (in vivo); Value ranges from 0.8-1.44; format: functional
[8] = target: T2, 5-hydroxytryptamine receptor 2A; test: In vitro affinity against serotonin ( 5-hydroxytryptamine 2A receptor ) receptor
Summary of the method: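 Rat frontal cortex membranes (male Sprague-Dawley), preincubated 37 °C 15 min to remove endogenous 5-HT, in Tris-HCl pH 8.07 with 4 mM CaCl2 and 0.1% ascorbic acid. [3H]ketanserin competition in triplicate, 1 µM methysergide masking as required, 30 min at 37 °C; filtration on PEI-soaked GF/C, scintillation counting; two replicate experiments.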

[9] = target: T1, 5-hydroxytryptamine receptor 2B; test: Compound was evaluated for antagonism against serotonin (5-hydroxytryptamine 2B) receptor; format: functional; conditions: read-out: pA2 (converted); summary of the method: as §1
[10] = target: T3, 5-hydroxytryptamine receptor 2C (Homo sapiens) (UniProt P28335); conditions: Bos taurus; 10e-6 M
T3 sequence (whole entry): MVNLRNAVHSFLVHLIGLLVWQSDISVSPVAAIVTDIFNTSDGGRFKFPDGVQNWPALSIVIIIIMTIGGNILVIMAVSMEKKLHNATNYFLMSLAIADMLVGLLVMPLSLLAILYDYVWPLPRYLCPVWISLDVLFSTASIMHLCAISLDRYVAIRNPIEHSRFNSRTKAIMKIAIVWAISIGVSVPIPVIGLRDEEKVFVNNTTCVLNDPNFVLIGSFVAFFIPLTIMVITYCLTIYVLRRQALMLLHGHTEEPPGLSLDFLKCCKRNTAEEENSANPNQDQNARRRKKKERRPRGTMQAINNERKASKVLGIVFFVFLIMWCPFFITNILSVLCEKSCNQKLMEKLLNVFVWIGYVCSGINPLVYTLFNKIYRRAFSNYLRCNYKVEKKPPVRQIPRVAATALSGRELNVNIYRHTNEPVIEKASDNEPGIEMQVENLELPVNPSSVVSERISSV

[11] = target: T3, 5-hydroxytryptamine receptor 2C (Homo sapiens); conditions: Bos taurus; 10e-6 M; remark: listed apart in the source

T2 sequence (P14842 whole entry): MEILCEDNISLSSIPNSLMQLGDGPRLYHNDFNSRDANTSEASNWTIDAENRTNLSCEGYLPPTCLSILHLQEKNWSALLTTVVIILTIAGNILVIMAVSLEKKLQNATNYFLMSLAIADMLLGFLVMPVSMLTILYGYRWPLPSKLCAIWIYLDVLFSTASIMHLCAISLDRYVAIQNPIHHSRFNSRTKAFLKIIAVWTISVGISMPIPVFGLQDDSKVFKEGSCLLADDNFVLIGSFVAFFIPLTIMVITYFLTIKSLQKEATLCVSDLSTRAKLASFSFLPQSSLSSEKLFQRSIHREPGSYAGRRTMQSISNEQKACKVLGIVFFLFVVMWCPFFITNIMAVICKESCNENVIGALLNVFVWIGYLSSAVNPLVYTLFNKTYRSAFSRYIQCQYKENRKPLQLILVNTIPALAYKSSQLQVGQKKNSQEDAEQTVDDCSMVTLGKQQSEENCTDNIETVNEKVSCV
T1 sequence (P30994 whole entry): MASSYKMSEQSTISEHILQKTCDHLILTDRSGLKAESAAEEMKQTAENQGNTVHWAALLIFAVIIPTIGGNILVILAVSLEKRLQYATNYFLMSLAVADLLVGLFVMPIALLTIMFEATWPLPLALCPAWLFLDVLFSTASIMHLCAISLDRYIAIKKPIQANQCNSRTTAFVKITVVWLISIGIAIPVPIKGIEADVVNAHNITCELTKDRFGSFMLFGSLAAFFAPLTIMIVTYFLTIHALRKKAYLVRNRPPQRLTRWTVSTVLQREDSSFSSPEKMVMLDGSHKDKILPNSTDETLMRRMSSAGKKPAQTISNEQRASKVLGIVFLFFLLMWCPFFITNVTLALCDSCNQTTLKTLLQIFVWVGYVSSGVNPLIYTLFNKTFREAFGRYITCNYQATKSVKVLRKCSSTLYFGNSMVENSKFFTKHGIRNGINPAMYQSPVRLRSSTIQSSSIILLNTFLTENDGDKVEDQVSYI
Chain of D(1A) dopamine receptor (P18901 whole entry): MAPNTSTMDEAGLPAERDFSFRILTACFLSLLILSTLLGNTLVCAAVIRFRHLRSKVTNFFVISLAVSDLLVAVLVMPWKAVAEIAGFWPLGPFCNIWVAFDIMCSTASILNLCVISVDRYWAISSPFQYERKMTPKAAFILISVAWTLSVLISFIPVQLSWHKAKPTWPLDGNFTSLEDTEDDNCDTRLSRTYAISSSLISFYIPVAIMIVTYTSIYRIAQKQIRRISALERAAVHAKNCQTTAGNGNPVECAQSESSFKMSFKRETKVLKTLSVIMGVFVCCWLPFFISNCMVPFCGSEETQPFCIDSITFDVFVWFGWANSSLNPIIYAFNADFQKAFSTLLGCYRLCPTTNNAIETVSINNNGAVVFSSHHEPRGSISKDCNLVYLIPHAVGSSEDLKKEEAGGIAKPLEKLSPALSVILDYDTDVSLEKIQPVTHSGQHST

Kb [1]	Ki [2]	Log Ki [5]	Compound	further results
3470 nM	8320 nM	–	O=C1CC(CN2CCN(c3ccccn3)CC2)Cc2occc21 (stereo not given)	–
245 nM	10.7 nM	-7.68	O=C1CC(CN2CCC(c3noc4cc(F)ccc34)CC2)Cc2occc21 (stereo not given)	ED50 (Mus musculus [3]): 0.48 mg/kg; ED50 (Mus musculus [4]): 3.84 mg/kg; Ki (D(1A) dopamine receptor): 28.8 nM; ED50 (Mus musculus [6]): 0.34 mg/kg
–	–	-7.04	O=C1CC(CN2CCC(C(=O)c3ccc(F)cc3)CC2)Cc2occc21 (stereo not given)	ED50 (Mus musculus [3]): 1.21 mg/kg; ED50 (Mus musculus [4]): 3.44 mg/kg; Ki (D(1A) dopamine receptor): 195 nM; ED50 (Mus musculus [7]): 0.95 mg/kg; Ki [8]: 51.3 nM; Kb [9]: 195 nM
–	–	-8.2	O=C(CCCN1CCC(O)(c2ccc(Cl)cc2)CC1)c1ccc(F)cc1 [HALOPERIDOL]	–
646 nM	2290 nM	–	COc1ccccc1N1CCN(CC2CC(=O)c3ccoc3C2)CC1 (stereo not given)	–
589 nM	1260 nM	–	O=C(CCCCN1CCN(CC2CC(=O)c3ccoc3C2)CC1)c1ccc(F)cc1 (stereo not given)	Inhibition [10]: 44.3%
437 nM	955 nM	–	O=C(CCCN1CCN(CC2CC(=O)c3ccoc3C2)CC1)c1ccc(F)cc1 (stereo not given)	Inhibition [11]: 3.7%
> 100000 nM	–	–	O=C1CC(CN2CCN(c3ccccc3)CC2)Cc2occc21 (stereo not given)	Ki [8]: 21.9 nM

Compound	Kb [1]	Ki [2]	Log Ki [5]	further results
CN1CCN(C2=Nc3cc(Cl)ccc3Nc3ccccc32)CC1 [CLOZAPINE]	–	–	-7.42	–
O=C1CC(CN2CCN(c3ncccn3)CC2)Cc2occc21 (stereo not given)	1820 nM	> 100000 nM	–	–
